Where “and” joins values, the source holds several entries; their conditions need not be identical. Identical values can stand only once. Like-named read-outs stand apart in the source and are kept apart here.
How the values were obtained:
TRKB = conditions: cited from earlier work
acute myeloid leukemia = assay: Clinical response in AML patients; type: in vivo, human; conditions: 5 patients with AML
Procedure, shortened: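 Relapsed or refractory AML patients (ECOG ≤1) received oral drug daily in continuous 28-day cycles. Powder-in-capsule dosing ran from 57 mg QD up to 1200 mg QD, and tablets from 100 mg. Intra-patient dose escalation was allowed. Disease response was assessed locally every 3 cycles by standard criteria.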

chronic myeloid leukemia [1] = assay: Clinical response in CML patients; type: in vivo, human
BCR-ABL1 or FLT3 [2] = assay: Pharmacodynamics in dosed patients: pCRKL / pSTAT5 in blood cells; type: in vivo, human; conditions: of 45 patients with evaluable samples
[3] = type: in vivo, human
[4] = Plasma pharmacokinetics after multiple oral doses; type: in vivo, human; conditions: for Tmax: median Tmax
[5] = Phase 1 safety: adverse events; type: in vivo, human
Procedure, shortened: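 First-in-human, multicenter, single-arm oral study in 57 patients, given daily in 28-day cycles. Powder-in-capsule doses escalated from 57 mg QD to 1200 mg QD over 11 cohorts, doubling between the initial single-patient cohorts. Titration was accelerated 3+3, switching to standard 3+3 at grade ≥2 AEs. Tablet cohorts followed, up to 200 mg BID. AEs were graded by NCI CTC v3.0, and DLTs were assessed in cycle 1.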

TIE2 [6] = conditions: cited from earlier work
[7] = Human plasma protein binding; type: in vitro ADME
TRKA = conditions: cited from earlier work
BCR-ABL1 T315I = conditions: cited from earlier work
TIE2 [8] = assay: Plasma angiopoietin 2; type: in vivo, human; conditions: Day 22 compared to baseline
BCR-ABL1 or FLT3 [9] = assay: Ex vivo incubation of patient whole blood, phosphorylation of CRKL or FLT3; type: cell-based; conditions: Homo sapiens, read-out: IC50 for inhibition of phosphorylation
Procedure, shortened: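 Predose screening whole blood from TKI-resistant CML or AML patients was incubated with test compound ex vivo. Mononuclear cells were then fixed and permeabilized. Phosphorylation of CRKL or FLT3 was measured, with pCRKL read by flow cytometry. IC50 for inhibition of phosphorylation was determined per evaluable sample.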

c-ABL1 = conditions: cited from earlier work
T315I BCR-ABL1 mutation = conditions: cited from earlier work
chronic myeloid leukemia [10] = conditions: CP-CML patients; cited from earlier work

In the case of `CNC(=O)c1cc(Oc2ccc(NC(=O)Nc3cc(C(C)(C)C)nn3-c3ccc4ncccc4c3)c(F)c2)ccn1` [rebastinib], the IC50 (TRKB) is given as 0.42 nM, the “AML patients with a response” value (acute myeloid leukemia) is given as “None” and the “patients with complete cytogenetic response” value (chronic myeloid leukemia [1]; T315I) is given as 1 patients. The “patients with complete hematologic response” value (chronic myeloid leukemia [1]; T315I) was 4 patients, the “patients with major molecular response” value (chronic myeloid leukemia [1]; T315I) was 2 patients and the “patients with minor cytogenetic response” value (chronic myeloid leukemia [1]; T315I) was 3 patients. For the same compound, the “patients with minor hematologic response” value (chronic myeloid leukemia [1]; T315I) was 0 patients, the “patients with partial cytogenetic response” value (chronic myeloid leukemia [1]; T315I) was 1 patients and the “patients with partial hematologic response” value (chronic myeloid leukemia [1]; T315I) was 3 patients. For the same compound, the “patients with complete hematologic response” value (chronic myeloid leukemia [1]; fifty evaluable) was 8 patients, the “patients with minor hematologic response” value (chronic myeloid leukemia [1]; fifty evaluable) was 3 patients and the “patients with partial hematologic response” value (chronic myeloid leukemia [1]; fifty evaluable) was 4 patients. The “overall cytogenetic response rate of CML patients” value (chronic myeloid leukemia [1]; human, in vivo) was 21%, the complete hematologic responses (chronic myeloid leukemia [1]; in 40 evaluable CML patients) was “Eight” and the “patients with complete cytogenetic response” value (chronic myeloid leukemia [1]; of 37 evaluable) was 2 patients. For the same compound, the “patients with cytogenetic response” value (chronic myeloid leukemia [1]; of 37 evaluable) was 8 patients, the “patients with minor cytogenetic response” value (chronic myeloid leukemia [1]; of 37 evaluable) was 4 patients and the “patients with partial cytogenetic response” value (chronic myeloid leukemia [1]; of 37 evaluable) was 2 patients. The “patients with molecular response (major molecular response)” value (chronic myeloid leukemia [1]; of 40 evaluable) was “Four”, the “patients with significant (>50%) inhibition of phosphorylation of CRKL and/or STAT5” value (BCR-ABL1 or FLT3 [2]) was 20 patients and the “patients with nervous system disorders” value ([3]; high Cmax subgroup) was 13 patients. For the same compound, the “patients with nervous system disorders” value ([3]; low Cmax subgroup) was 7 patients, the “patients with nervous system disorders” value ([3]; middle Cmax subgroup) was 5 patients and the “free drug in circulation” value ([4]; at 200 ng/mL, based on plasma protein binding) was ~ 1.3 nM. For the same compound, the “Bioavailability, formulated tablets compared to unformulated capsules” value ([4]; human, plasma, oral) was 3- to 4 fold, the “Exposure, tablets compared to PIC” value ([4]; human, plasma, oral) was “approximately 3 fold” and the half-life ([4]; human, plasma, oral) was 720 to 900 min. The “initial distribution phase from Tmax” value ([4]; human, plasma, oral) was 6–8 hours postdose, the “trough concentrations as % of Cmax” value ([4]; human, plasma, oral) was 10–20% and the Tmax ([4]; human, plasma, oral, PIC) was 2 h. For the same compound, the Tmax ([4]; human, plasma, oral, tablets) was 1 to 1.5 h, the Average plasma levels ([4]; ~1–4 hours postdose, 150 mg BID) was 200 ng/mL and 360 nM and the “patients with DLT in first cycle” value ([5]; 200 mg BID tablet) was 2 n. The “patients with DLT in first cycle” value ([5]; 1200 mg QD PIC) was 1 n, the SAE muscular weakness ([5]; N=57) was 4 patients and the “patients with AEs suggestive of nervous system disorders, any grade” value ([5]; N=57) was 33%. For the same compound, the “patients with Grade 3 or 4 AE” value ([5]; N=57) was 34 patients, the “patients with SAEs related to study treatment” value ([5]; N=57) was 18 patients and the “patients with musculoskeletal disorders of all grades” value ([5]; N=57) was 22 patients. The “patients with serious adverse events (SAEs)” value ([5]; N=57) was 34 patients, the “patients with visual abnormalities” value ([5]; N=57) was 19 patients and the “treatment-related SAE” value ([5]; dose levels below 300 mg BID (PIC) and 100 mg QD (tablet)) was “No treatment-related SAE”. For the same compound, the “CML patients with AEs suggestive of potential ≥Grade 3 cardiomyopathy” value ([5]; in vivo) was 4 patients, the Dose-limiting toxicities ([5]; in vivo) was “dysarthria, muscle weakness, and peripheral neuropathy” and the “patients discontinued due to musculoskeletal disorders” value ([5]; in vivo) was 2 patients. For the same compound, the “patients with at least one AE of any grade” value ([5]; in vivo) was 57 (100%) patients (%), the deaths deemed related ([5]; n=8 deaths) was “none” and the “patients with visual abnormalities first reported during Cycle 1” value ([5]; of 19) was 10 patients. For the same compound, the “patients with Grade 3 musculoskeletal events” value ([5]; of 22) was 13 patients, the “patients with musculoskeletal disorders during Cycle 1” value ([5]; of 22) was 14 patients and the “patients with Grade 3 AESI possibly or probably related” value ([5]; of 27 additional patients at 150 mg BID) was 18 patients. The “maximum tolerated dose (MTD)” value ([5]; tablets, twice daily (BID)) was 150 mg, the IC50 (TIE2 [6]) was 0.058 nM and the fraction unbound [7] was 0.0035. The IC50 (TRKA) was 0.17 nM, the “efficacy in mouse model” value (BCR-ABL1 T315I) was “effective” and the “patient samples with ANG2 increases” value (TIE2 [8]) was 19/20. For the same compound, the IC50 (BCR-ABL1 or FLT3 [9]) was under 200 nM and the IC50 (c-ABL1) was 0.7 nM.
For `Cc1cn(-c2cc(NC(=O)c3ccc(C)c(Nc4nccc(-c5cccnc5)n4)c3)cc(C(F)(F)F)c2)cn1` [nilotinib], the “effectiveness against the T315I BCR-ABL1 mutation” value (T315I BCR-ABL1 mutation) is given as “not effective”.
In the case of `Cc1ccc(C(=O)Nc2ccc(CN3CCN(C)CC3)c(C(F)(F)F)c2)cc1C#Cc1cnc2cccnn12` [ponatinib], the “effectiveness against the T315I mutation” value (T315I BCR-ABL1 mutation) is listed as “effective”.
In the case of `COc1cc(Nc2c(C#N)cnc3cc(OCCCN4CCN(C)CC4)c(OC)cc23)c(Cl)cc1Cl` [bosutinib], the “effectiveness against the T315I BCR-ABL1 mutation” value (T315I BCR-ABL1 mutation) is listed as “not effective”.
In the case of `COC(=O)C[C@](O)(CCCC(C)(C)O)C(=O)O[C@@H]1C(OC)=C[C@]23CCCN2CCc2cc4c(cc2[C@H]13)OCO4` [omacetaxine mepesuccinate], the cytogenetic responses (chronic myeloid leukemia [10]) is listed as ~ 20%.

From paper PMC5394958 (Haematologica, 2016)
